We go through one compound from ChEMBL document CHEMBL3108739, “Activation and inhibition of thermosensitive TRP channels by voacangine, an alkaloid present in Voacanga africana, an African tree” (J Nat Prod, 2014).

Active and inactive are the calls of the source. No cut-off for these calls is given here.

In experiment [1] the target is T1, Transient receptor potential cation channel subfamily V member 1 (Homo sapiens, UniProt Q8NER1). The experiment is described as follows: Competitive antagonist activity at human brain TRPV1 expressed in HEK293T cells assessed as inhibition of CAP-induced intracellular Ca2+ influx preincubated for 3 mins followed by CAP challenge by Schlid plot analysis. It is filed as cell-based. In a few lines:
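hTRPV1-HEK293T; capsaicin curves 0.0001−10 μM with 10, 30, 50 μM compound after 3 min preincubation. Schild plots (log(dose ratio − 1) vs log antagonist), six series; slope not differing from unity taken as competitive; KB derived.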

The target of experiment [2] is T2, Transient receptor potential cation channel subfamily A member 1 (Homo sapiens, UniProt O75762). The experiment is described as follows: Agonist activity at TRPA1 isolated from human W138 cells expressed in HEK293T cells assessed as intracellular Ca2+ influx at 10 to 100 uM by Fluo-4 AM staining-based fluorescence analysis relative to allylisothiocyanate. It is filed as cell-based. A digest of the protocol:
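Tetracycline-induced (1 μg/mL) stable hTRPA1 in HEK T-REx cells, Fluo-4 AM loaded (3 μM, 1 h, 37 °C) in HEPES buffer pH 7.4 with probenecid; Ca2+ read at 37 °C. Compound 0.01−100 μM; HC-030031 30 μM pretreated 3 min. Responses as % of 5 μM ionomycin or of 100 μM AITC; TREx cells without TRPA1 as control; n = 4−8.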

The target of experiment [3] is T2, Transient receptor potential cation channel subfamily A member 1. The experiment is described as follows: Agonist activity at TRPA1 isolated from human W138 cells expressed in HEK293T cells assessed as intracellular Ca2+ influx by Fluo-4 AM staining-based fluorescence analysis. Type of experiment: cell-based. A digest of the protocol: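 Tetracycline-induced (1 μg/mL) stable hTRPA1 in HEK T-REx cells, Fluo-4 AM loaded (3 μM, 1 h, 37 °C) in HEPES buffer pH 7.4 with probenecid; Ca2+ read at 37 °C. Responses as % of 5 μM ionomycin or of 100 μM AITC; TREx cells without TRPA1 as control; n = 4−8.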

The target in experiment [4] is T3, Transient receptor potential cation channel subfamily M member 8 (Mus musculus, UniProt Q8R4D5). Description: (§1) Antagonist at TRPM8 isolated from mouse dorsal root ganglion cells expressed in HEK T-REx cells assessed as inhibition of menthol-induced intracellular Ca2+ influx by fluorescence-based assay. Type of experiment: cell-based. A digest of the protocol: (§2)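 Tetracycline-induced mTRPM8 in HEK T-REx, Fluo-4 Ca2+ at 37 °C. Antagonists (e.g. 0.01−100 μM, CNA up to 500 μM) preincubated 3 min before 10 μM menthol. IC50 from dose−inhibition curves, data as % of 10 μM menthol; n = 4−12.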
T3 sequence (Q8R4D5 whole entry): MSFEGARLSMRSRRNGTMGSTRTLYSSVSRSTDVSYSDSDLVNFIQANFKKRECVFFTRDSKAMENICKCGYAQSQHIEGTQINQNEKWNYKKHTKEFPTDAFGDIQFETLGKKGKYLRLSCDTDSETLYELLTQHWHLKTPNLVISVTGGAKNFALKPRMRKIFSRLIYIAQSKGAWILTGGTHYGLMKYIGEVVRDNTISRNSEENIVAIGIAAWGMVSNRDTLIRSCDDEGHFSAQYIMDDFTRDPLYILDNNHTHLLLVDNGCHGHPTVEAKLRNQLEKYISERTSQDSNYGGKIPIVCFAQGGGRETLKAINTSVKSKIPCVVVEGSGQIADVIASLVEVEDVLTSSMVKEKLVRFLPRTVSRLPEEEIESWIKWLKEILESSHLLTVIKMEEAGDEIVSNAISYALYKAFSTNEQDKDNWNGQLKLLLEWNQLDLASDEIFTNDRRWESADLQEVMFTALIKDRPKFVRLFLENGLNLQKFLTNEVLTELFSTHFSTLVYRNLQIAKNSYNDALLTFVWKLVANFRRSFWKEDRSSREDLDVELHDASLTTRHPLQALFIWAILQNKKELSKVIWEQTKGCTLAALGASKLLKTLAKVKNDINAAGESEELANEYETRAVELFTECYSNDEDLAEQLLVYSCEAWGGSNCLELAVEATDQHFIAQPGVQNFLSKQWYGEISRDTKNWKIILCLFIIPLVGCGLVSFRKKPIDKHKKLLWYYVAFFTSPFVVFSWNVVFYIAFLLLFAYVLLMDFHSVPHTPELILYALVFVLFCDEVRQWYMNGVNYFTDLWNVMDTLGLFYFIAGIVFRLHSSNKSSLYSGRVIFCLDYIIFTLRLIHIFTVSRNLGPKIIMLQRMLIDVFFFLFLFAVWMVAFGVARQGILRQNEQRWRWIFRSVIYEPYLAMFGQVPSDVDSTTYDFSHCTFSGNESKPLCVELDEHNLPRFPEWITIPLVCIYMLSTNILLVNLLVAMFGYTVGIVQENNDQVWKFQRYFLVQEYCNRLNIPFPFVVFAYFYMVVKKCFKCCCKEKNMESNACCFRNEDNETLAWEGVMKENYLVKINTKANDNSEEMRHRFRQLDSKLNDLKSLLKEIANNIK

The target of experiment [5] is Transient receptor potential cation channel subfamily M member 8 (Mus musculus) (UniProt Q8R4D5). Described as §1. It is filed as cell-based. A digest of the protocol:
as §2

Experiment [6] has as its target T1, Transient receptor potential cation channel subfamily V member 1. The experiment is described as follows: Antagonist activity at human brain TRPV1 expressed in HEK293T cells assessed as inhibition of CAP-induced intracellular Ca2+ influx by fluorescence-based assay. Type of experiment: cell-based, HEK-293T. A digest of the protocol:
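hTRPV1-HEK293T, Fluo-4 Ca2+ at 37 °C; antagonist (0.3−100 μM) preincubated 3 min then 0.01 μM capsaicin; DMSO final 0.1−1%. IC50 from dose−inhibition curves; data as % of 10 μM capsaicin.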

Experiment [7] deals with T4, Transient receptor potential cation channel subfamily V member 2 (Homo sapiens) (UniProt Q9Y5S1).
T4 sequence (whole entry): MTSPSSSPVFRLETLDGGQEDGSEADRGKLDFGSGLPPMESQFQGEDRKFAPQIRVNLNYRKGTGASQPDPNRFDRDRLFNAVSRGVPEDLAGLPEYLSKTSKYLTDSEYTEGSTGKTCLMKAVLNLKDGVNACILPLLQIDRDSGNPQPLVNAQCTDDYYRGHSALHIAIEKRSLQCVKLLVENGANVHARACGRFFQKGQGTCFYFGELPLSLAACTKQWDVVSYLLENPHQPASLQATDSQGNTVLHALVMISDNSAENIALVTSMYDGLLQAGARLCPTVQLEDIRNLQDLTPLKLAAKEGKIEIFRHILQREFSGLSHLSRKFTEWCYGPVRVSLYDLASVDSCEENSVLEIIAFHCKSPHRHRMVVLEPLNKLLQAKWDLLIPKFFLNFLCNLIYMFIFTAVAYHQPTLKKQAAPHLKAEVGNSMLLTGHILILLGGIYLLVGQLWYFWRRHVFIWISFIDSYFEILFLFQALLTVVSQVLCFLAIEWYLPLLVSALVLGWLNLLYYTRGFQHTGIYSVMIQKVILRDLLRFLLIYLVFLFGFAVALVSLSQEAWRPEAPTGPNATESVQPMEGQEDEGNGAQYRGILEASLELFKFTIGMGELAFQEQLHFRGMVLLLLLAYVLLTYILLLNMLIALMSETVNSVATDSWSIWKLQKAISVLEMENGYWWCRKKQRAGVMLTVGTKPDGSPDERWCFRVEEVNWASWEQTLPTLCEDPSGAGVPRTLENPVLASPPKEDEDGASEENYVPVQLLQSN
Description: Antagonist activity at human TRPV2 expressed in HEK293T cells assessed as LPC-induced intracellular Ca2+ influx at 100 uM by Fluo-4 AM staining-based fluorescence analysis. It is filed as cell-based. Conditions: HEK-293T. A digest of the protocol: (§3)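 hTRPV2 transiently transfected into HEK293T, seeded 6 h after transfection and used 18 h later. Fluo-4 loading in probenecid-free buffer, 37 °C. Agonist 30 and 40 μM LPC; ruthenium red 5 μM as reference blocker; 100 μM compound given alone or pretreated 3 min. Read-out ΔF/F0 (%).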

For experiment [8], the target named is Transient receptor potential cation channel subfamily M member 8 (Mus musculus) (UniProt Q8R4D5). To be noted: Dorsal root ganglion, HEK T-REx, 5 to 100 uM.
Chain of Transient receptor potential cation channel subfamily M member 8 (Mus musculus) (Q8R4D5 whole entry): as the sequence (Q8R4D5 whole entry) above
The target is the same in experiment [9]. To be noted: Dorsal root ganglion, HEK T-REx, 100 uM.
Experiment [10] addresses T1, Transient receptor potential cation channel subfamily V member 1. Description: Antagonist activity at human brain TRPV1 expressed in HEK293T cells assessed as CAP-induced intracellular Ca2+ influx at 100 uM by Fluo-4 AM staining-based fluorescence analysis. Type of experiment: cell-based. Conditions: HEK-293T. In a few lines:
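Stable hTRPV1 in HEK293T (G418 selected), Fluo-4 loaded, 37 °C. 100 μM compound alone, or pretreated 3 min before 0.01 μM capsaicin; 10 μM BCTC reference. Data as % of 10 μM capsaicin.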

Experiment [11] deals with Transient receptor potential cation channel subfamily M member 8 (Mus musculus) (UniProt Q8R4D5). To be noted: Dorsal root ganglion, HEK T-REx, 100 uM. The source holds these as a separate data set.
Experiment [12] has the same target. To be noted: Dorsal root ganglion, HEK T-REx, 100 uM. This is another data set of the same source.
Experiment [13] has as its target T4, Transient receptor potential cation channel subfamily V member 2 (Homo sapiens). The experiment is described as follows: Agonist activity at human TRPV2 expressed in HEK293T cells assessed as intracellular Ca2+ influx at 100 uM by Fluo-4 AM staining-based fluorescence analysis. To be noted: HEK-293T. Type of experiment: cell-based. In a few lines: as §3
Experiment [14] addresses T3, Transient receptor potential cation channel subfamily M member 8. Description: Competitive antagonist at TRPM8 isolated from mouse dorsal root ganglion cells expressed in HEK T-REx cells assessed as inhibition of menthol-induced intracellular Ca2+ influx by Schlid plot analysis.

T2 sequence (O75762 whole entry): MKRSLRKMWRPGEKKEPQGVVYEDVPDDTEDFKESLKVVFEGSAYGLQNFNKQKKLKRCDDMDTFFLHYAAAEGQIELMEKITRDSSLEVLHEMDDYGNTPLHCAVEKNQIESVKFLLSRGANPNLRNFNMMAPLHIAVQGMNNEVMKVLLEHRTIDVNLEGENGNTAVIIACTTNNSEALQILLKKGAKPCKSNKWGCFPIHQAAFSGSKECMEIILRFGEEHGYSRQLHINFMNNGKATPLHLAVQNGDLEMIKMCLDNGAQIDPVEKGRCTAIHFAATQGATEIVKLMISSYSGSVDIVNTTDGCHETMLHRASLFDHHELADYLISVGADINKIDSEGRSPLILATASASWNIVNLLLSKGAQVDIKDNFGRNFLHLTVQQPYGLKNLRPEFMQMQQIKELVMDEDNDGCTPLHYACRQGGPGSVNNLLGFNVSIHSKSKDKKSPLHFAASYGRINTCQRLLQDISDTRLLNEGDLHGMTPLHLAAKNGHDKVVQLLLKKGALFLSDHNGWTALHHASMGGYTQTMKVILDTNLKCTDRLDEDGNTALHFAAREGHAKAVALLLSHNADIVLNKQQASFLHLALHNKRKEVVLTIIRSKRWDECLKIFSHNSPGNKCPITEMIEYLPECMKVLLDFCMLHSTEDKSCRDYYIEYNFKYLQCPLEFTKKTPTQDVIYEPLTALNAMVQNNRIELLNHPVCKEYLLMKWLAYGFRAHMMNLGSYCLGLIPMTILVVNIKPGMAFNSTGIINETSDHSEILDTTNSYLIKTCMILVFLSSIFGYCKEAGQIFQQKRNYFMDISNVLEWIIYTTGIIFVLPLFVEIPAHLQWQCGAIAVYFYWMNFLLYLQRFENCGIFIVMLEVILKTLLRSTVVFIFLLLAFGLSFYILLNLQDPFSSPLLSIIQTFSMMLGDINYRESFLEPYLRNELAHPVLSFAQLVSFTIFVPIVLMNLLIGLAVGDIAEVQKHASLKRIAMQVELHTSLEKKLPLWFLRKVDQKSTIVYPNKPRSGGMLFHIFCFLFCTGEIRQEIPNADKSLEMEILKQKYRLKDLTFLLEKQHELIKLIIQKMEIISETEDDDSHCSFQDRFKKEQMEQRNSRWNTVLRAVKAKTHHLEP
T1 sequence (Q8NER1 whole entry): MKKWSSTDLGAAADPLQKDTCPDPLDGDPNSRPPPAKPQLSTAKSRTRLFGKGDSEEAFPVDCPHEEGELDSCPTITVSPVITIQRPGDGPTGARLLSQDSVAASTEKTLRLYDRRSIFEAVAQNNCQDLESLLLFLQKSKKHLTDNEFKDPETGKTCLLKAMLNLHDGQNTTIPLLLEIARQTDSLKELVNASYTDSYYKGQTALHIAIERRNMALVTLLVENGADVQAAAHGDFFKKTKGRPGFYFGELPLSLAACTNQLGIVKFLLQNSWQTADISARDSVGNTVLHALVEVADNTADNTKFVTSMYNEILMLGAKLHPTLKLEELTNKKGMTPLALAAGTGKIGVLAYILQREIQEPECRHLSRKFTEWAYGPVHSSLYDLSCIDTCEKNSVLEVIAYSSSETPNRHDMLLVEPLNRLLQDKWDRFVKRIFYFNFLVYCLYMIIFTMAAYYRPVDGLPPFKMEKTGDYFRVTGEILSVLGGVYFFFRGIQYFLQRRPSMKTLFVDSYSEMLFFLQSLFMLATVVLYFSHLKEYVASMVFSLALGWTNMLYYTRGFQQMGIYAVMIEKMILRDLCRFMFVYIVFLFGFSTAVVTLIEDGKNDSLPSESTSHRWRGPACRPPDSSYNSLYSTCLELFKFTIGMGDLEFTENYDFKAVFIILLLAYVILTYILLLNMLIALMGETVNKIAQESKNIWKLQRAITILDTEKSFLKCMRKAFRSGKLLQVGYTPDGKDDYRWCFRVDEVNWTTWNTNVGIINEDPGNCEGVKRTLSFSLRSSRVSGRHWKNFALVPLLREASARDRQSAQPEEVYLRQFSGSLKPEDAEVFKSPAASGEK

Usually EC50 stands for the concentration giving half of the maximal effect. What is called IC50 is the concentration needed to halve the response being measured. Turning to `CC[C@H]1C[C@@H]2CN3CCc4c([nH]c5ccc(OC)cc45)[C@](C(=O)OC)(C2)[C@H]13` [VOACANGINE], the Kb in experiment [1] (HEK-293T) is 18 µM; in experiment [1] (read-out: pA2 (converted)), 20 µM; in [14] it was 7.94 µM. For the same compound, the Activity is 98% in experiment [2] and “Dose-dependent effect” in experiment [3] (HEK-293T). Also, the concentration for a half-maximal effect (EC50) in experiment [3] was found to be 8 µM. For the same compound, the half-maximal inhibitory concentration (IC50) in [4] was 9 µM; in experiment [6] it was 50 µM. Moreover, the inhibition result in experiment [5] and in [6] (HEK-293T) was “Dose-dependent effect” each time. In addition, the outcome in [7] and in [13] was inactive. Also, the inhibition entry in [8] and in experiment [9] was “Active” in each case. In addition, the outcome in experiment [10] was Active. Besides, the inhibition result in experiment [11] and in experiment [12] was “inactive” throughout.
